Most compounds without a hit are left out; they make up all but 4.5% or so of the library.
TAAR1 antag – human TAAR1 antagonists, primary screen, Fluo-8 calcium fluorescence, CHO RD-HGA16 cells. Trace amine-associated receptor 1 (Homo sapiens), Q96RJ0. inhibition, % at 3 µM. antagonist. 360,000 tested, 1.5% active. AID 624466, 2012;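 active = inhibition above a per-plate cutoff, the mean inhibition of test compounds on that plate plus 3 SD, cut at about 49% in these data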;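 also: 0% = DMSO plus EC80 beta-PEA response and 100% = DMSO alone without agonist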
Target sequence (Q96RJ0 whole entry, looked up): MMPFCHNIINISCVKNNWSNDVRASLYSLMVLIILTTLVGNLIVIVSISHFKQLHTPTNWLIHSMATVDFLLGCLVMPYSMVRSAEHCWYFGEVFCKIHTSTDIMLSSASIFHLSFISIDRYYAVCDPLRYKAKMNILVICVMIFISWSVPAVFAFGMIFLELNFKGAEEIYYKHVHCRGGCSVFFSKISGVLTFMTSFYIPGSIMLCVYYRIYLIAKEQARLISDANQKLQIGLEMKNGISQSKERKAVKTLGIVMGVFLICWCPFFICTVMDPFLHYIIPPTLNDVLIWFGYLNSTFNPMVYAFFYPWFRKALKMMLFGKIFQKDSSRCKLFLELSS
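Test system – hTAAR1-expressing CHO RD-HGA16 cells, Gα16-coupled · Reagent – β-PEA at EC80 concentration, post-compound challenge · Compound dosing – 3 µM, single point · Timing – 140 s kinetic read after compound, 140 s after agonist · Detection – Fluo-8 intracellular calcium dye fluorescence, real-time kinetic reads · Control set – DMSO and EC80 PEA controls · Repeats – n of 1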
OX1R antag-1 – antagonists of human orexin 1 receptor (OX1R) | Orexin/Hypocretin receptor type 1 (Homo sapiens), O43613 | 330,000 tested, 1.8% active | OX1R-expressing cells, FRET antagonist read-out | inhibition, % at 6.6 µM; in the data active = inhibition mostly above about 38%, no sharp cut-off; inactive = mostly below about 40%;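 also: 0% = agonist challenge alone and 100% = reference antagonist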
GPR7 antag – GPR7 receptor antagonists, primary screen, cell-based, fluorescence, single concentration; GPR7-expressing cells, fluorescence antagonist assay; AID 1861, 2009; 290,000 tested, 1.1% active; inhibition, % at 4.4 µM; Neuropeptides B/W receptor type 1 (Homo sapiens), P48145; in the data active = inhibition above about 16%, passing the limit was not always enough;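 also: cells stimulated with the agonist NPW; 0% = agonist with vehicle and 100% = vehicle without agonist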
Target sequence (P48145 whole entry, looked up): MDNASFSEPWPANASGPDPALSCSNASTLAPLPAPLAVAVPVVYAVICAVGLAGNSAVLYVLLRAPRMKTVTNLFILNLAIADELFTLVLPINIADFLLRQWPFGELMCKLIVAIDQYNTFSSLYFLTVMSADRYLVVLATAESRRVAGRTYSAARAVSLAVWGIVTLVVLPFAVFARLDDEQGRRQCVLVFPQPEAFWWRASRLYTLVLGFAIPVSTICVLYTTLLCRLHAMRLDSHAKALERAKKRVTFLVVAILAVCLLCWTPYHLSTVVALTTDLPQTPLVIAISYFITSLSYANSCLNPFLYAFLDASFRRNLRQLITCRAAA
CHO parental Ca – ATP-evoked calcium signal inhibitors, parental CHO, primary screen, counter-screen for OX1R antagonist project, cell-based, fluorescence, Fluo-8 calcium dye; parental CHO-K1, ATP-induced calcium, Fluo-8 fluorescence; inhibition, % at 5.6 µM; 330,000 tested, 0.63% active; AID 463079, 2010;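 active = inhibition above that plate's mean sample inhibition plus 3 SD, cut at about 26% in these data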;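 also: 0% = ATP-challenged DMSO wells and 100% = DMSO wells without ATP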
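Test system: parental CHO cells; detection: calcium-sensitive Fluo-8 fluorescence; evaluation: percent inhibition of calcium signal; also added: ATP as calcium-mobilizing challenge; repeats: one well per compound; control set: ATP-challenged DMSO wells low, unchallenged DMSO wells high; compound: single nominal dose of 5.6 µM per compound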
TAAR1 agonist – human TAAR1 agonists, primary screen, Fluo-8 calcium fluorescence, CHO RD-HGA16 cells. 360,000 tested, 0.99% active. Trace amine-associated receptor 1 (Homo sapiens), Q96RJ0. AID 624467, 2012. vehicle wells 0%, saturating PEA agonist 100%. activation, % at 3 µM;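 active = activation above the mean activation of all test compounds in the run plus 3 SD, cut at about 38% in these data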
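Test system: RD-HGA16 (CHO) cells co-expressing Gα16 and hTAAR1 / Benchmarks: DMSO vehicle as 0%, PEA at EC100 as 100% / Repeats: no replicates (n 1) / Measure: % activation from peak over basal fluorescence ratio, DMSO-to-PEA scaled / Timing: 17-24 h plating, Fluo-8 75 min 37 °C, 30 min RT / Technique: kinetic Fluo-8 calcium fluorescence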
OX1R antag-2 – OX1R (HCRTR1) antagonists, primary screen, fluorescence, CHO/OX1R cells, Fluo-8 calcium, orexin A. AID 434989, 2010. Fluo-8 calcium fluorescence. inhibition, % at 5 µM. Orexin/Hypocretin receptor type 1 (Homo sapiens), O43613. 330,000 tested, 0.43% active;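 active = inhibition above its plate's threshold, mean inhibition of all tested compounds on the plate plus 3 SD, cut at about 37% in these data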;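 also: 0% = orexin A challenge wells and 100% = SB-334867-A antagonist wells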
The depositor's hits bear a star; x = no result given.

SMILES | TAAR1 antag | OX1R antag-1 | GPR7 antag | CHO parental Ca | TAAR1 agonist | OX1R antag-2
COc1ccc(NC(=O)c2cnn(-c3ccccc3)c2C)cc1OC | 6 | 20 | -16 | -17 | 6 | -28
CCn1c2ccc(Cl)cc2c2nc3ccccc3nc21 | -1 | 69* | 1 | -16 | 5 | 7
Cc1ccc(CN2CC(N3CC=CC3)CS2(=O)=O)cc1 (stereo not drawn) | -35 | x | x | x | 0 | x
Cc1cc(/C=C2/C(=N)N3C(=NC2=O)SN=C3S(C)(=O)=O)c(C)n1-c1ccc(F)cc1 | 8 | 27 | 0 | 0 | 4 | 0
COc1ccc(C(=O)NCC(c2ccco2)N2CCc3ccccc3C2)cc1 (stereo not drawn) | 6 | 24 | x | -10 | 40* | -20
COc1ccccc1CCNC(=O)C(=O)NCC1OCCN1S(=O)(=O)c1ccc2c(c1)OCCO2 (stereo not drawn) | 0 | 31 | -8 | -3 | 39* | -2
COc1ccc2sc(N(CCCN(C)C)C(=O)c3ccc(S(=O)(=O)N4CCc5ccccc5C4)cc3)nc2c1 | 10 | 15 | x | -15 | 40* | -20
Cc1cc2nc(C3CCCN(C(=O)NCc4ccccc4)C3)[nH]c2cc1C (stereo not drawn) | -2 | 61* | -1 | -16 | 3 | -18
Cc1ccc2oc(C(=O)NCc3ncc(C)[nH]3)c(C)c2c1 | -19 | -7 | 2 | -20 | 11 | -8
COc1cccc2sc3cc(C#Cc4ccccn4)ccc3c(=O)c12 | 39 | 63* | x | -29 | 15 | 25
CCc1nc(C)cn1S(=O)(=O)c1cc(C)c(OC)c(C)c1C | 39 | 24 | 4 | 31* | 5 | 2
COc1cc(OC)c(C(=O)OCC(=O)Nc2ccc(S(=O)(=O)N3CCOCC3)cc2)cc1OC | -6 | 13 | x | -1 | 2 | 10
COC(=O)CSc1nc(-c2ccccc2)nc2ccccc12 | 24 | 74* | -10 | -19 | 6 | -10
Cc1csc(NC(=O)CCc2c(C)nc3cc(-c4ccc(Cl)cc4)nn3c2C)n1 | -4 | 6 | -1 | -4 | 2 | -17
OC[C@@H]1CN(Cc2ccco2)C[C@H](n2cnc3c(NC4CC4)ncnc32)O1 | -16 | x | x | x | 2 | x
O=C(c1cc2sccc2n1Cc1ccccc1)N1CCN(c2nc3ccccc3s2)CC1 | -7 | 17 | 24 | 35* | 0 | -10
COc1ccc(-c2cc(C(=O)N3CCCCCC3)c3ccccc3n2)cc1OC | 24 | x | x | x | 10 | x
Cc1ccc(-c2c(C(=O)N(C)Cc3ccccc3)oc(=O)c3ccccc23)cc1 | 29 | 16 | 19* | -3 | 2 | -22
COc1ccccc1CC(=O)Nc1ccc([N+](=O)[O-])cc1O | 8 | 33 | 29* | 1 | 14 | 15
CCOc1ccc(C(=O)NCC(c2ccco2)N2CCc3ccccc3C2)cc1 (stereo not drawn) | -65 | 23 | x | -21 | 7 | -42
C/C(=N\NC(=O)c1cc(O)ccc1O)c1cccc(NC(=O)c2ccc(Cl)cc2)c1 | 51* | 22 | 3 | -7 | 5 | -27
Cc1cccc(C)c1NC1=NC2(CCCCC2)N=C(N)N1 | -11 | 11 | -8 | 0 | 4 | 12
NS(=O)(=O)c1ccc(OCCCN2CCC(C(O)(c3ccccc3)c3ccccc3)CC2)cc1 | -4 | x | x | x | 6 | x
O=C(NC1CCCC1)C(c1cccnc1)N(CCc1ccccc1)C(=O)c1ccco1 (stereo not drawn) | 5 | 57* | -2 | 9 | 7 | -14
C[C@H](CO)N1C[C@H](C)[C@@H](CN(C)C(=O)Nc2ccc(C(F)(F)F)cc2)Oc2c(NC(=O)c3ccncc3)cccc2C1=O | -6 | 8 | x | -12 | 1 | -24
SMILES | TAAR1 antag | OX1R antag-1 | GPR7 antag | CHO parental Ca | TAAR1 agonist | OX1R antag-2
CC(Cc1ccccc1)NC(=O)CCNNC(=O)c1ccncc1 (stereo not drawn) | -4 | x | x | x | 2 | x
O=C(COc1cccc(F)c1)Nc1nc(-c2cccnc2)cs1 | 38 | 8 | x | -4 | 11 | 11
COc1ccc(S(=O)(=O)NCC2CCCN(C(=O)CCSC)C2)cc1 (stereo not drawn) | -4 | 18 | -16 | 5 | 3 | -20
Cc1ccc(C)c(CC(=O)N2CCCCC2c2cc(C(=O)Nc3cccc(C#N)c3)no2)c1 (stereo not drawn) | 44 | x | x | x | 48* | x
O=c1c2cn[nH]c2[nH]c(=S)n1-c1ccccc1 | 6 | -1 | -10 | -6 | 5 | -13
Cc1cccc(N(C)C(=O)CCS(=O)(=O)c2cccc3nonc23)c1 | -8 | 52* | -11 | -16 | 7 | -16
NS(=O)(=O)c1cccc(NS(=O)(=O)c2ccc(/C=C/C(=O)OCC(=O)c3ccc(Br)cc3)cc2)c1 | 12 | 4 | -5 | 25* | 4 | 21
CCN(c1ccccc1)S(=O)(=O)c1ccc(OC)c(NC(=O)Cc2ccccc2OC)c1 | -10 | 22 | x | -7 | 1 | 8
Cc1ccc(NS(=O)(=O)c2cc3[nH]c(=O)c(=O)[nH]c3cc2C)c(C)c1 | -1 | 17 | -9 | 5 | 1 | 0
CS(=O)(=O)N1CCc2cc(C(=O)N3CCN(c4cccc(Cl)c4)CC3)ccc21 | -21 | -1 | 8 | -16 | 5 | 2
COc1ccc(OCC(=O)Nc2cc(S(=O)(=O)N3CCCCC3)ccc2OC)cc1 | -35 | 17 | x | 2 | -1 | -21
COc1ccc(CCC(=O)N2CCN(S(=O)(=O)c3cccs3)CC2)cc1 | -10 | x | x | x | 1 | x
COc1ccc(-c2cc(C(=O)N3CCN(c4ccccc4)CC3)c3ccccc3n2)cc1OC | 33 | 25 | -6 | -24 | 24 | -25
CN(Cc1ccccc1)C(=O)c1ccc(NC(=O)Cc2ccc(NC(=O)C3CCN(S(=O)(=O)c4cccc([N+](=O)[O-])c4)CC3)cc2)cc1 | -7 | x | x | x | 3 | x
O=C(Nc1ccc2ncccc2c1)Nc1ccc2ncccc2c1 | 2 | 76* | 5 | -14 | 20 | -4
COc1ccc(C)cc1NC(=O)c1ccc(S(=O)(=O)N2CCCCC2)cc1 | 3 | 14 | -3 | -1 | -4 | -32
CCN(CC1CCCO1)C(=O)C1CCN(C2CCN(Cc3ccccc3C)CC2)CC1 (stereo not drawn) | -32 | 26 | 4 | -16 | 0 | -20
COc1ccc(/C=C(/C(=O)c2cccs2)N2C=CC=CC2=C(C#N)C#N)cc1 | 56* | x | -1 | x | 22 | x
Cc1ccc(/C=N/n2c(C3CCCCC3)n[nH]c2=S)cc1 | -12 | -3 | -3 | 43* | 8 | 14
Oc1ccc(Oc2ccc3c(C(F)(F)F)cc(C(F)(F)F)nc3n2)cc1 | -16 | -1 | 10 | 49* | 4 | 13

Screening results deposited in PubChem BioAssay by The Scripps Research Institute Molecular Screening Center.
